Measured values pooled from the literature.
Each line is one published result; the experiments were not run side by side.
Observed: cell growth or viability

SMILES | cell line | assay | conditions | quantity | value
COc1ccc(C=NNC(=O)c2sc(Nc3ccccc3)c(C(=O)Nc3ccc(OC)cc3)c2NC(C)=O)cc1 | HCT-116 | SRB | 1 µM, 48 h | viability | 59.4%
Cc1ccc(C(=O)NCc2ccsc2)cc1C#Cc1cn(CCN(C)C)c2ncnc(N)c12 | 32D |  |  | GI50 | > 1 µM
CCc1ncn(CC(c2c[nH]c3ccc(C)cc23)c2c[nH]c3ccc(C)cc23)c1C(=O)OC | DH82 | MTS | 20 µM, 24 h | inhibition | 6.1%
COc1ccc(/C=C/c2coc3ccc(OC)cc3c2=O)cc1 | HSC-2 | MTT | 23 h | CC50 | 2.6 µM
CC(C)Cc1nn(C)c(=O)c2c(SCCCO)n(Cc3cnc(NCCCCCN)c4ccccc34)cc12 | Raji | MTT | 96 h | EC50 | 0.024 µM
COc1ccc(NC(=O)c2c(Nc3ccccc3)sc(C(=O)NN=Cc3ccccc3)c2NC(C)=O)cc1 | HCT-116 | SRB | 1 µM, 48 h | viability | 77.3%
COc1ccc(-c2ccc(-c3ccc(C(=N)N)nc3)s2)cc1 | EKVX | SRB |  | GI50 | 1.7 µM
COc1ccc(NC(=O)c2c(Nc3ccccc3)sc(C#N)c2NC(=O)CNc2ccc(Br)cc2)cc1 | HCT-116 | SRB | 0.1 µM, 48 h | viability | 80.6%
COCCn1cc(C#Cc2cc(C(=O)NCc3ccsc3)ccc2C)c2c(N)ncnc21 | 32D |  |  | GI50 | > 3 µM
Clc1ccccc1-c1ccc(CNCC2(N3CCCC3)COC2)o1 | U-87 MG |  | 30 µM, 48 h | viability | 63.6%
Cc1ccc(C(=O)NCc2ccsc2)cc1C#Cc1cn(C)c2ncnc(N)c12 | 32D |  |  | GI50 | 0.106 µM
CC#CC(=O)N1CC[C@@H](n2cc(-c3ccc(Oc4c(F)cccc4F)cc3)c3c(N)n[nH]c(=O)c32)C1 | DOHH-2 | ATP luminescence | 72 h | GI50 | 8.58 µM
COc1ccc(NC(=O)c2c(Nc3ccccc3)sc(C#N)c2NC(=O)CNc2ccccc2Cl)cc1 | HCT-116 | SRB | 10 µM, 48 h | viability | 62.9%
CCOC(=O)c1c(C)ncn1CC(c1cn(C)c2ccc([N+](=O)[O-])cc12)c1cn(C)c2ccc([N+](=O)[O-])cc12 | DH82 | MTS | 20 µM, 24 h | inhibition | 20.5%
CC(C)Cc1nn(C)c(=O)c2c(SCCCO)n(Cc3ccc(NCCCCCN)nc3)cc12 | Raji | MTT | 96 h | EC50 | 0.52 µM
COc1ccc2occ(/C=C/c3ccc(O)cc3)c(=O)c2c1 | HSC-2 | MTT | 6.7 h | CC50 | 9.5 µM
Cc1ccc(C(=O)NCc2ccsc2)cc1C#Cc1cn(C2CCCC2)c2ncnc(N)c12 | 32D |  |  | GI50 | > 1 µM
FC1CCN(C2(CNCc3ccc(-c4ccccc4Cl)o3)COC2)C1 (centres unmarked) | U-87 MG |  | 30 µM, 48 h | viability | 45.4%
Cn1nnc2c(C(N)=O)ncn2c1=O | AGS |  |  | EC50 | 310 µM
COc1ccc2occ(/C=C/c3cc(OC)c(OC)c(OC)c3)c(=O)c2c1 | HSC-2 | MTT | 23 h | CC50 | 4.2 µM
COC(=O)c1c(C)ncn1CC(c1c[nH]c2ccc(C)cc12)c1c[nH]c2ccc(C)cc12 | DH82 | MTS | 20 µM, 24 h | inhibition | 11.3%
COc1ccc(NC(=O)c2c(Nc3ccccc3)sc(C#N)c2NC(=O)CNc2ccccc2[N+](=O)[O-])cc1 | HCT-116 | SRB | 10 µM, 48 h | viability | 72.7%
CCCCCCCCCCCCCCCCOP(=O)([O-])OCC[N+](C)(C)C | DH82 | MTS | 20 µM, 24 h | inhibition | 43.9%
COc1ccc(NC(=O)c2c(Nc3ccccc3)sc(C(=O)NN=Cc3ccc(C)cc3)c2NC(C)=O)cc1 | HCT-116 | SRB | 100 µM, 48 h | viability | 76.1%
COc1cccc(Oc2ccccc2NC(=O)CNC(=O)c2cccc3ccccc23)c1 | EKVX | SRB | 48 h | GI50 | 1.29 µM
COc1ccc(NC(=O)c2c(Nc3ccccc3)sc(C(=O)NN=Cc3cc(OC)c(OC)c(OC)c3)c2NC(C)=O)cc1 | HCT-116 | SRB | 1 µM, 48 h | viability | 78.4%
COc1cc(-c2ccc(-c3ccc(C(=N)N)nc3)s2)cc(OC)c1OC | EKVX | SRB |  | GI50 | 5.19 µM
CC(C)Cc1nn(C)c(=O)c2c(SCCCO)n(Cc3ccc(Cl)nc3)cc12 | Raji | MTT | 96 h | EC50 | 1 µM
COc1ccc(NC(=O)c2c(Nc3ccccc3)sc(C#N)c2NC(=O)CNc2ccc(C)cc2)cc1 | HCT-116 | SRB | 10 nM, 48 h | viability | 92.4%
